Test results: ChEMBL document CHEMBL4196066, “Design and synthesis of furyl/thineyl pyrroloquinolones based on natural alkaloid perlolyrine, lead to the discovery of potent and selective PDE5 inhibitors” (Eur J Med Chem, 2018)

Key:
[1] = target: T1, cGMP-specific 3',5'-cyclic phosphodiesterase (Homo sapiens, UniProt O76074); test: Inhibition of N-terminal GST-tagged full length recombinant human PDE5A1 catalytic domain expressed in Baculovirus infected Sf9 insect cells using FAM-cGMP as substrate after 1 hr by fluorescence polarization assay
[2] = target: T1, cGMP-specific 3',5'-cyclic phosphodiesterase; test: Inhibition of PDE5 (unknown origin)
[3] = target: cGMP-inhibited 3',5'-cyclic phosphodiesterase 3B (Homo sapiens) (UniProt Q13370); test: Inhibition of N-terminal GST-tagged recombinant human PDE3B (592 end residues) expressed in Baculovirus infected Sf9 insect cells at 30 uM using FAM-cAMP as substrate after 1 hr by fluorescence polarization assay relative to control
Sequence of cGMP-inhibited 3',5'-cyclic phosphodiesterase 3B (Homo sapiens) (Q13370 whole entry, looked up, the tested form may be a part): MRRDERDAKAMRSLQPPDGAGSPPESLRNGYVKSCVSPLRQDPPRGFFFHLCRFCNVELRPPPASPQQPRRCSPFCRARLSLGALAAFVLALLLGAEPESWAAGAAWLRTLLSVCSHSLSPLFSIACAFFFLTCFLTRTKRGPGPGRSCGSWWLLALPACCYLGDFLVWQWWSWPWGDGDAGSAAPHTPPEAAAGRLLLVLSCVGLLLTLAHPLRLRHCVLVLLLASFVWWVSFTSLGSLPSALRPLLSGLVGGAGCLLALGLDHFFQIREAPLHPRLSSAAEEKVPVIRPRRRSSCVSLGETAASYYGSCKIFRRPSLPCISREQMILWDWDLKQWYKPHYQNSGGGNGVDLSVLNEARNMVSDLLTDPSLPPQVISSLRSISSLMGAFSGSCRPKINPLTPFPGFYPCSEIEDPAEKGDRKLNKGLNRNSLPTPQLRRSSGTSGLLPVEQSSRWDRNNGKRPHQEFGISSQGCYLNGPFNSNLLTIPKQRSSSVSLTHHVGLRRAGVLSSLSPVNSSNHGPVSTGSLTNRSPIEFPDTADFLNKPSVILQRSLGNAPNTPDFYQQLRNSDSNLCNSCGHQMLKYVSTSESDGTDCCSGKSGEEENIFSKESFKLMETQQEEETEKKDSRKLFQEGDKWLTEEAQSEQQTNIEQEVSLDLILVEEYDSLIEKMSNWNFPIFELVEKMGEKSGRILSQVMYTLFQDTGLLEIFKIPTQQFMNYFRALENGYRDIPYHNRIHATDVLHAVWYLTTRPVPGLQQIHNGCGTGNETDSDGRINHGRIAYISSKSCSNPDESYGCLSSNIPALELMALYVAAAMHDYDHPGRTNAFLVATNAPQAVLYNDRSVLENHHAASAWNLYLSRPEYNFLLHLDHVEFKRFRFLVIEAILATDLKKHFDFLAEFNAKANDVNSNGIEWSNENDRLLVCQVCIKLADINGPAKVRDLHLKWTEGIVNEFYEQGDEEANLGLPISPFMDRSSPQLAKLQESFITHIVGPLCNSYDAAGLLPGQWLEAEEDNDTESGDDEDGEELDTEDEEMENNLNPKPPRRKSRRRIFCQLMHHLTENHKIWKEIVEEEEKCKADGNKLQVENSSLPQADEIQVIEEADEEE

[4] = target: 3',5'-cyclic-AMP phosphodiesterase 4A (Homo sapiens) (UniProt P27815); test: Inhibition of N-terminal GST-tagged full length recombinant human PDE4A1A expressed in Baculovirus infected Sf9 insect cells at 8 uM using FAM-cAMP as substrate after 1 hr by fluorescence polarization assay relative to control
Sequence of 3',5'-cyclic-AMP phosphodiesterase 4A (Homo sapiens) (P27815 whole entry, the tested form may be a part): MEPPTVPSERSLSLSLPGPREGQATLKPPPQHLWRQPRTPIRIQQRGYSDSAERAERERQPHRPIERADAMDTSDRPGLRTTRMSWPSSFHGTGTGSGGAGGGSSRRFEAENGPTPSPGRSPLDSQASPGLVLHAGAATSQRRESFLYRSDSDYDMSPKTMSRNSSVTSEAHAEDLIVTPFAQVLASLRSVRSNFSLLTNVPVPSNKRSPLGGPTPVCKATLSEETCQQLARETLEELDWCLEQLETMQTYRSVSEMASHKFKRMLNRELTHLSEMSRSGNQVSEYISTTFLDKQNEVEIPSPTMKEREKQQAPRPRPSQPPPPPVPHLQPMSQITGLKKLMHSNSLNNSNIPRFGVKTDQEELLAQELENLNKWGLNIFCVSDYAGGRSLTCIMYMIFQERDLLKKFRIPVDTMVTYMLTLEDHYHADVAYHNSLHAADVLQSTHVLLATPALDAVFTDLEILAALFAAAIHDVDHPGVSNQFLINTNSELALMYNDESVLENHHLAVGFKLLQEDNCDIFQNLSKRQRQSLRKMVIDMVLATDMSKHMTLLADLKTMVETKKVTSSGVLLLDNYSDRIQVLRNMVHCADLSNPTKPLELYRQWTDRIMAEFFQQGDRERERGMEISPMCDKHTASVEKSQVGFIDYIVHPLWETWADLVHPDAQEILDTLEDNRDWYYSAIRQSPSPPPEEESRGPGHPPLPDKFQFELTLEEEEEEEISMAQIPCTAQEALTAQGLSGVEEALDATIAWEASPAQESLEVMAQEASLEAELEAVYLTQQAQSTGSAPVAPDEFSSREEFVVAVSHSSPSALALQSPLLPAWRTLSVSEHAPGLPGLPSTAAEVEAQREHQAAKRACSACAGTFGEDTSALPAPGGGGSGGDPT

[5] = organism: Homo sapiens; test: Selectivity ratio of IC50 for N-terminal GST-tagged recombinant human PDE3B (592 end residues) to IC50 for N-terminal GST-tagged full length recombinant human PDE5A1 catalytic domain
[6] = organism: Homo sapiens; test: Selectivity ratio of IC50 for N-terminal FLAG-tagged human PDE2A1 (2 to 941 residues) to IC50 for N-terminal GST-tagged full length recombinant human PDE5A1 catalytic domain
[7] = organism: Homo sapiens; test: Selectivity ratio of IC50 for N-terminal GST-tagged full length recombinant human PDE6C to IC50 for N-terminal GST-tagged full length recombinant human PDE5A1 catalytic domain
[8] = target: Dual specificity calcium/calmodulin-dependent 3',5'-cyclic nucleotide phosphodiesterase 1A (Homo sapiens) (UniProt P54750); test: Inhibition of N-terminal GST-tagged full length recombinant human PDE1A expressed in Baculovirus infected Sf9 insect cells at 30 uM using FAM-cAMP as substrate after 1 hr by fluorescence polarization assay relative to control
Sequence of Dual specificity calcium/calmodulin-dependent 3',5'-cyclic nucleotide phosphodiesterase 1A (Homo sapiens) (P54750 whole entry, the tested form may be a part): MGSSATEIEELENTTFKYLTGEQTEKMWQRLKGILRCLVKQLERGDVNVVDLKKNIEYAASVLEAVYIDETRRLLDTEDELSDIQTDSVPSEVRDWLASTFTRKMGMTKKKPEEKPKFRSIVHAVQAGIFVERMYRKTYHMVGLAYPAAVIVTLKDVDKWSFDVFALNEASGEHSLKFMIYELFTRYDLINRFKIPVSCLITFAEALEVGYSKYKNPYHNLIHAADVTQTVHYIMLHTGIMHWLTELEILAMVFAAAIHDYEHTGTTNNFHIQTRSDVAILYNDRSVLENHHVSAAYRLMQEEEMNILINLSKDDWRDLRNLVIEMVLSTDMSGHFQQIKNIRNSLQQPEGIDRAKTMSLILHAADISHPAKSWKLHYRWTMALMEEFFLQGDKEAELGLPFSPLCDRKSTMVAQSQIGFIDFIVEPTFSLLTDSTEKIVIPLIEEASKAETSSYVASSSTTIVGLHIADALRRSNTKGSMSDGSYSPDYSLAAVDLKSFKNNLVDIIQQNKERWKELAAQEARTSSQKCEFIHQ

[9] = target: cGMP-dependent 3',5'-cyclic phosphodiesterase (Homo sapiens) (UniProt O00408); test: Inhibition of N-terminal FLAG-tagged human PDE2A1 (2 to 941 residues) expressed in Baculovirus infected Sf9 insect cells at 30 uM using FAM-cAMP as substrate after 1 hr by fluorescence polarization assay relative to control
Sequence of cGMP-dependent 3',5'-cyclic phosphodiesterase (Homo sapiens) (O00408 whole entry, the tested form may be a part): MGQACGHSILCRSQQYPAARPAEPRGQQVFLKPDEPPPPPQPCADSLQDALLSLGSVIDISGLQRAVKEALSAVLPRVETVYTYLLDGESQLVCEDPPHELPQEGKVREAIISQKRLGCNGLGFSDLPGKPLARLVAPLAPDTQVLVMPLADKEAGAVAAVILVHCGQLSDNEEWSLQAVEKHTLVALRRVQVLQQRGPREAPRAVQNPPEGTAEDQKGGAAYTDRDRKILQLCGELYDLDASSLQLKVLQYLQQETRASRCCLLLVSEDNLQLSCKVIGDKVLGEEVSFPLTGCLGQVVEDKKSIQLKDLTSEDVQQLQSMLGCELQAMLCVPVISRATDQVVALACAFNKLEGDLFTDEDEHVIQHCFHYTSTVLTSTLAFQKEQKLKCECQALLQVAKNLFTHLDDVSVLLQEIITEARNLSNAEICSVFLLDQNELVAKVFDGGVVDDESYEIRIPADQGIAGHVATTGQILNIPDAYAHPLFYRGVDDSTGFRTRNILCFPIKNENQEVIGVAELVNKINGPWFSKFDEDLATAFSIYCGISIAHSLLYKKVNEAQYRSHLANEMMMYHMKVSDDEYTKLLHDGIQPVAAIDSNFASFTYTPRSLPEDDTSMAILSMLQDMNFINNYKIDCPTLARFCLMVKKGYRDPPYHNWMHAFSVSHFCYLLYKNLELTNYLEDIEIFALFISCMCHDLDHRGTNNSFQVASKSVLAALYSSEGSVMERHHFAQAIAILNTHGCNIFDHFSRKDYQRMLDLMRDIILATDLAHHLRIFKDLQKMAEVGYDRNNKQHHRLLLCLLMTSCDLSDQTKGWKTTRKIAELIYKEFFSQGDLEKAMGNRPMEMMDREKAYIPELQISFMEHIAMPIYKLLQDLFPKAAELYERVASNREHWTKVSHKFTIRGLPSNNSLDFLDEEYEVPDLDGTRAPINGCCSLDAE

[10] = target: Cone cGMP-specific 3',5'-cyclic phosphodiesterase subunit alpha' (Homo sapiens, UniProt P51160); test: Inhibition of N-terminal GST-tagged full length recombinant human PDE6C expressed in Baculovirus infected Sf9 insect cells using […] as substrate after 1 hr by fluorescence polarization assay
Sequence of Cone cGMP-specific 3',5'-cyclic phosphodiesterase subunit alpha' (P51160 whole entry, the tested form may be a part): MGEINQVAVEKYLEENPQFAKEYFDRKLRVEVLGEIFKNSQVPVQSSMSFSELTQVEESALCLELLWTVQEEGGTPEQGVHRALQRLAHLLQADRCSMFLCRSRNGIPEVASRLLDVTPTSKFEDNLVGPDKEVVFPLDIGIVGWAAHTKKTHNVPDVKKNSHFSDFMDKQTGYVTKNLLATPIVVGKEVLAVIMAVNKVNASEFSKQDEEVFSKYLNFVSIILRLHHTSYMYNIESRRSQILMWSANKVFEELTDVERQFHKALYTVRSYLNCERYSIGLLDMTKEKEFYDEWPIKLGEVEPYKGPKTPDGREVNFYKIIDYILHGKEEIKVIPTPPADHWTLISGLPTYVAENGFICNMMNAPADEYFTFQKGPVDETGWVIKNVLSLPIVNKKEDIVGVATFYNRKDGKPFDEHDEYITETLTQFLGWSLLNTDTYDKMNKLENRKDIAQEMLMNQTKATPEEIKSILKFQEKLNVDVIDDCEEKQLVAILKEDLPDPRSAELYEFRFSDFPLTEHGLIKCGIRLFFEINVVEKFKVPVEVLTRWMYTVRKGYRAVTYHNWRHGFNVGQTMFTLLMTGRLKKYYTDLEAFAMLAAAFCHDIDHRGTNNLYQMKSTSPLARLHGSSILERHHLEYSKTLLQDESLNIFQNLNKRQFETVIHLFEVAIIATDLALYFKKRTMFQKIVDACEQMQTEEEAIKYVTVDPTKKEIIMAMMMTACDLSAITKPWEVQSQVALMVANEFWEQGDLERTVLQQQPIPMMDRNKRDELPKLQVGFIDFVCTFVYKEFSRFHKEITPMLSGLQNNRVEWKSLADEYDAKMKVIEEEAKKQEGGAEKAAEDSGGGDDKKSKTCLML

[11] = organism: Homo sapiens; test: Selectivity ratio of IC50 for N-terminal GST-tagged full length recombinant human PDE1A to IC50 for N-terminal GST-tagged full length recombinant human PDE5A1 catalytic domain
[12] = organism: Homo sapiens; test: Selectivity ratio of IC50 for N-terminal GST-tagged full length recombinant human PDE4A1A to IC50 for N-terminal GST-tagged full length recombinant human PDE5A1 catalytic domain
[13] = target: cGMP-dependent 3',5'-cyclic phosphodiesterase (Homo sapiens) (UniProt O00408); test: Inhibition of N-terminal FLAG-tagged human PDE2A1 (2 to 941 residues) expressed in Baculovirus infected Sf9 insect cells at 6 uM using FAM-cAMP as substrate after 1 hr by fluorescence polarization assay relative to control
[14] = target: 3',5'-cyclic-AMP phosphodiesterase 4A (Homo sapiens) (UniProt P27815); test: Inhibition of N-terminal GST-tagged full length recombinant human PDE4A1A expressed in Baculovirus infected Sf9 insect cells at 1.5 uM using FAM-cAMP as substrate after 1 hr by fluorescence polarization assay relative to control
[15] = target: Dual specificity calcium/calmodulin-dependent 3',5'-cyclic nucleotide phosphodiesterase 1A (Homo sapiens) (UniProt P54750); test: Inhibition of N-terminal GST-tagged full length recombinant human PDE1A expressed in Baculovirus infected Sf9 insect cells at 6 uM using FAM-cAMP as substrate after 1 hr by fluorescence polarization assay relative to control
[16] = tested on: Thoracic aorta; test: Vasorelaxant activity in norepinephrine-pretreated New Zealand rabbit thoracic aorta assessed as increase in aortic relaxation at 1 uM measured after 15 mins relative to control; type: functional, Oryctolagus cuniculus; design: scale not given: the % may be the effect or the level left
Outline: (§1)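 Thoracic aortic rings from New Zealand white rabbits were held in Krebs buffer at 2 g resting tension (0%) and equilibrated 2 h. Rings were contracted to maximum with 1 µM norepinephrine (100%). Compounds were added cumulatively at 15 min intervals, with tension recorded 15 min after each dose. Relaxation % = (max − recorded)/(max − 2 g) × 100; n = 1–2 rings.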

[17] = target: cGMP-inhibited 3',5'-cyclic phosphodiesterase 3B (Homo sapiens) (UniProt Q13370); test: Inhibition of N-terminal GST-tagged recombinant human PDE3B (592 end residues) expressed in Baculovirus infected Sf9 insect cells at 6 uM using FAM-cAMP as substrate after 1 hr by fluorescence polarization assay relative to control
[18] = target: 3',5'-cyclic-AMP phosphodiesterase 4A (Homo sapiens) (UniProt P27815); test: Inhibition of N-terminal GST-tagged full length recombinant human PDE4A1A expressed in Baculovirus infected Sf9 insect cells at 3 uM using FAM-cAMP as substrate after 1 hr by fluorescence polarization assay relative to control
[19] = target: cGMP-inhibited 3',5'-cyclic phosphodiesterase 3B (Homo sapiens) (UniProt Q13370); test: Inhibition of N-terminal GST-tagged recombinant human PDE3B (592 end residues) expressed in Baculovirus infected Sf9 insect cells at 12.5 uM using FAM-cAMP as substrate after 1 hr by fluorescence polarization assay relative to control
[20] = tested on: Thoracic aorta; test: Vasorelaxant activity in norepinephrine-pretreated New Zealand rabbit thoracic aorta assessed as increase in aortic relaxation at 10 uM measured after 15 mins relative to control; type: functional, Oryctolagus cuniculus; design: scale not given: the % may be the effect or the level left; outline: as §1
[21] = target: cGMP-dependent 3',5'-cyclic phosphodiesterase (Homo sapiens) (UniProt O00408); test: Inhibition of N-terminal FLAG-tagged human PDE2A1 (2 to 941 residues) expressed in Baculovirus infected Sf9 insect cells at 12.5 uM using FAM-cAMP as substrate after 1 hr by fluorescence polarization assay relative to control
[22] = target: Dual specificity calcium/calmodulin-dependent 3',5'-cyclic nucleotide phosphodiesterase 1A (Homo sapiens) (UniProt P54750); test: Inhibition of N-terminal GST-tagged full length recombinant human PDE1A expressed in Baculovirus infected Sf9 insect cells at 12.5 uM using FAM-cAMP as substrate after 1 hr by fluorescence polarization assay relative to control
[23] = target: cGMP-dependent 3',5'-cyclic phosphodiesterase (Homo sapiens) (UniProt O00408); test: Inhibition of N-terminal FLAG-tagged human PDE2A1 (2 to 941 residues) expressed in Baculovirus infected Sf9 insect cells at 5.5 uM using FAM-cAMP as substrate after 1 hr by fluorescence polarization assay relative to control
[24] = target: Dual specificity calcium/calmodulin-dependent 3',5'-cyclic nucleotide phosphodiesterase 1A (Homo sapiens) (UniProt P54750); test: Inhibition of N-terminal GST-tagged full length recombinant human PDE1A expressed in Baculovirus infected Sf9 insect cells at 5.5 uM using FAM-cAMP as substrate after 1 hr by fluorescence polarization assay relative to control
[25] = target: 3',5'-cyclic-AMP phosphodiesterase 4A (Homo sapiens) (UniProt P27815); test: Inhibition of N-terminal GST-tagged full length recombinant human PDE4A1A expressed in Baculovirus infected Sf9 insect cells at 1 uM using FAM-cAMP as substrate after 1 hr by fluorescence polarization assay relative to control
[26] = target: cGMP-inhibited 3',5'-cyclic phosphodiesterase 3B (Homo sapiens) (UniProt Q13370); test: Inhibition of N-terminal GST-tagged recombinant human PDE3B (592 end residues) expressed in Baculovirus infected Sf9 insect cells at 5.5 uM using FAM-cAMP as substrate after 1 hr by fluorescence polarization assay relative to control
[27] = target: cGMP-dependent 3',5'-cyclic phosphodiesterase (Homo sapiens) (UniProt O00408); test: Inhibition of N-terminal FLAG-tagged human PDE2A1 (2 to 941 residues) expressed in Baculovirus infected Sf9 insect cells at 25 uM using FAM-cAMP as substrate after 1 hr by fluorescence polarization assay relative to control
[28] = target: 3',5'-cyclic-AMP phosphodiesterase 4A (Homo sapiens) (UniProt P27815); test: Inhibition of N-terminal GST-tagged full length recombinant human PDE4A1A expressed in Baculovirus infected Sf9 insect cells at 6 uM using FAM-cAMP as substrate after 1 hr by fluorescence polarization assay relative to control
[29] = target: cGMP-inhibited 3',5'-cyclic phosphodiesterase 3B (Homo sapiens) (UniProt Q13370); test: Inhibition of N-terminal GST-tagged recombinant human PDE3B (592 end residues) expressed in Baculovirus infected Sf9 insect cells at 25 uM using FAM-cAMP as substrate after 1 hr by fluorescence polarization assay relative to control
[30] = target: Dual specificity calcium/calmodulin-dependent 3',5'-cyclic nucleotide phosphodiesterase 1A (Homo sapiens) (UniProt P54750); test: Inhibition of N-terminal GST-tagged full length recombinant human PDE1A expressed in Baculovirus infected Sf9 insect cells at 25 uM using FAM-cAMP as substrate after 1 hr by fluorescence polarization assay relative to control

Row | IC50 [1] | Ratio IC50 [5] | Ratio IC50 [6] | Ratio IC50 [7] | IC50 [10] | Ratio IC50 [11] | Ratio IC50 [12] | Structure (SMILES) | further results
1 | 0.67 nM |  |  |  |  |  |  | CCc1ccc(C2c3[nH]c4ccccc4c(=O)c3CN2c2ncc(-c3cccnc3)cn2)s1 (configuration not stated) | 
2 | 0.6 nM |  |  |  |  |  |  | CCc1ccc(C2c3[nH]c4ccccc4c(=O)c3CN2c2ncc(-c3ccncc3)cn2)s1 (configuration not stated) | 
3 |  |  |  |  |  |  |  | OCc1ccc(-c2nccc3c2[nH]c2ccccc23)o1 [PERLOLYRIN] | IC50 [2]: 9300 nM
4 | 3.14 nM | > 10000 | > 10000 | 2 | 6.2 nM | > 10000 | > 2500 | CCc1ccc(C2c3[nH]c4ccccc4c(=O)c3CN2c2ncccn2)o1 (configuration not stated) | inhibition [3]: 3.5%; inhibition [4]: 11%; inhibition [8]: 3.5%; inhibition [9]: 33%
5 | 1.25 nM |  |  |  |  |  |  | CCc1ccc(C2c3[nH]c4ccccc4c(=O)c3CN2c2ncc(-c3ccc(OC)c(OC)c3)cn2)s1 (configuration not stated) | 
6 | 0.6 nM | > 10000 | > 10000 | 8 | 4.8 nM | > 10000 | > 2500 | CCc1ccc(C2c3[nH]c4ccccc4c(=O)c3CN2c2ncc(-c3ccccn3)cn2)s1 (racemic) | inhibition [13]: 7%; inhibition [14]: 3%; inhibition [15]: 2.5%; Activity [16]: >90%; inhibition [17]: 2.5%
7 | 0.97 nM | > 10000 | > 10000 | 3.9 | 3.8 nM | > 10000 | > 2500 | CCc1ccc([C@H]2c3[nH]c4ccccc4c(=O)c3CN2c2ncc(-c3ccccn3)cn2)o1 | inhibition [18]: 12%; inhibition [19]: 10%; Activity [20]: 30%; inhibition [21]: 51%; inhibition [22]: 7.5%
8 | 0.54 nM | > 10000 | > 10000 | 4.3 | 2.3 nM | > 10000 | > 2500 | CCc1ccc(C2c3[nH]c4ccccc4c(=O)c3CN2c2ncc(-c3ccccn3)cn2)o1 (racemic) | Activity [16]: >90%; inhibition [23]: 10%; inhibition [24]: 2.5%; inhibition [25]: 5%; inhibition [26]: 8%
9 | 2.5 nM | > 10000 | > 10000 | 1.5 | 3.7 nM | > 10000 | > 2500 | CCc1ccc(C2c3[nH]c4ccccc4c(=O)c3CN2c2ncccn2)s1 (configuration not stated) | inhibition [27]: 37%; inhibition [28]: 8%; inhibition [29]: 2.5%; inhibition [30]: 3.5%
